Results: ChEMBL document CHEMBL1145402, “Discovery of potent and muscle selective androgen receptor modulators through scaffold modifications” (J Med Chem, 2007)
pEC50, pIC50, pKi: −log10 of the molar value. In brackets after ≈: the same amount, converted by molar mass.

Columns and labels:
Androgen receptor [1] = target: T1, Androgen receptor (Homo sapiens, UniProt P10275); test: Displacement of [3H]DHT from androgen receptor expressed in MDA-MB-453 cells; format: cell-based
T1 sequence (P10275 whole entry): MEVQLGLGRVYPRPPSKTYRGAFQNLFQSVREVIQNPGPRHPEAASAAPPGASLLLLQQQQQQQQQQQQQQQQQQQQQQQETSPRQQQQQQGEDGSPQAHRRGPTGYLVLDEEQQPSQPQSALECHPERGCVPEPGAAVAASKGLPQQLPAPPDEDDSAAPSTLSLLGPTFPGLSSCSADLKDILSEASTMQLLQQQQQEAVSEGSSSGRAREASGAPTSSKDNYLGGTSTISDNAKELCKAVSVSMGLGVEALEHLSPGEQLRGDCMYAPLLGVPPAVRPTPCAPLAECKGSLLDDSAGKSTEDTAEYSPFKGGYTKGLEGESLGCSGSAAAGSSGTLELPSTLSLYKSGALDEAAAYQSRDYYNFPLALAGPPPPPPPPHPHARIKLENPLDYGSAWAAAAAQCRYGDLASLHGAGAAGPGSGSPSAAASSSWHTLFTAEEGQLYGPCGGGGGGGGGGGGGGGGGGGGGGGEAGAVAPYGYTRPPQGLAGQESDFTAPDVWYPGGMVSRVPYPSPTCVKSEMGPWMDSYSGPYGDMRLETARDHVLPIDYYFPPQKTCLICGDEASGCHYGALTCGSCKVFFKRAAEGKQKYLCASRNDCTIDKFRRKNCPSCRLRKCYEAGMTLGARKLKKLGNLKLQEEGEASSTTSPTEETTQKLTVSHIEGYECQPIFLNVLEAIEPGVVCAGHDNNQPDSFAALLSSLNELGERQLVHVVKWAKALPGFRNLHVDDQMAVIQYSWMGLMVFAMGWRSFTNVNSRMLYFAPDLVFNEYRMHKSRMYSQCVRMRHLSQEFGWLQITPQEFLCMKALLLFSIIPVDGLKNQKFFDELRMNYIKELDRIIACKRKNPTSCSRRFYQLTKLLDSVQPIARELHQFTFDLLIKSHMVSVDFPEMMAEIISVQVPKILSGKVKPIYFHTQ

Androgen receptor [2] = target: T1, Androgen receptor; test: Agonist activity at androgen receptor expressed in C2C12 mouse cells by luciferase reporter transactivation assay; format: functional, cell-based
Rattus norvegicus [3] = test: Stimulation of ventral prostate tissue weight in Sprague-Dawley rat at 1 mg/kg, po after 14 days; format: functional, Prostate gland
In short: (§1)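 Mature male rats were castrated two weeks before treatment. Compound was given […] once daily for two weeks, then levator ani muscle and ventral prostate were weighed. Weights are expressed as percent of a sham-operated, vehicle-treated intact control group, ±SEM.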

Rattus norvegicus [4] = test: Stimulation of levator ani muscle weight in Sprague-Dawley rat at 1 mg/kg, po after 14 days; format: functional; in short: as §1
Rattus norvegicus [5] = test: Stimulation of ventral prostate tissue weight in Sprague-Dawley rat at 0.3 mg/kg, sc after 14 days; format: functional, Prostate gland; settings: route subcutaneous
In short: (§2)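 Mature male rats were castrated two weeks before dosing. Testosterone propionate was given subcutaneously for two weeks, then levator ani muscle and ventral prostate were weighed. Weights are expressed as percent of a sham-operated, vehicle-treated intact control group, ±SEM.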

Rattus norvegicus [6] = test: Stimulation of levator ani muscle weight in Sprague-Dawley rat at 0.3 mg/kg, sc after 14 days; format: functional; settings: route subcutaneous; in short: as §2
[7] = Bioavailability in Sprague-Dawley rat at 10 mg/kg, po; format: ADME, organism-based; settings: in vivo
In short: (§3)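 Rat pharmacokinetics used 5 mg/kg i.v. and 10 mg/kg p.o. dosing. Oral bioavailability (F%), half-life, oral Tmax and total body clearance were derived from plasma concentrations.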

Estrogen receptor = Estrogen receptor (Homo sapiens, UniProt P03372); test: Binding affinity to ERalpha
Chain of Estrogen receptor (P03372 whole entry, looked up): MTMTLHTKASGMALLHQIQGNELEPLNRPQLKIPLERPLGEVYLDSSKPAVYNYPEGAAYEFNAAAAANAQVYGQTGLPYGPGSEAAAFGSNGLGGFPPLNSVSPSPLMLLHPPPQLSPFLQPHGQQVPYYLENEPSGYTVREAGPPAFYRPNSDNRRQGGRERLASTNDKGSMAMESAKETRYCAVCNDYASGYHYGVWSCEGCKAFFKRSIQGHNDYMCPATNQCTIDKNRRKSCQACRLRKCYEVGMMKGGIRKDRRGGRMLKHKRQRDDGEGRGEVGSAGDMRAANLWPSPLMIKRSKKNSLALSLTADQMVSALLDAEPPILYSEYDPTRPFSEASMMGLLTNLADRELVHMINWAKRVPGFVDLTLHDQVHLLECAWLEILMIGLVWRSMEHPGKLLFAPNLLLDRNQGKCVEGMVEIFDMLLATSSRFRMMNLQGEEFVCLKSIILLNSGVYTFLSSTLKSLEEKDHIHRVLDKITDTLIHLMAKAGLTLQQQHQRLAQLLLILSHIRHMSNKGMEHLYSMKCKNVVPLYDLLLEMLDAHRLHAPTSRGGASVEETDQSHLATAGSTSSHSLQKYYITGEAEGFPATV

[8] = Clearance in Sprague-Dawley rat at 10 mg/kg, po and 5 mg/kg, iv; format: ADME, organism-based; settings: in vivo; in short: as §3
Cytochrome P450 2D6 = Cytochrome P450 2D6 (Homo sapiens, UniProt P10635); test: Inhibition of CYP2D6; format: ADME
Chain of Cytochrome P450 2D6 (P10635 whole entry): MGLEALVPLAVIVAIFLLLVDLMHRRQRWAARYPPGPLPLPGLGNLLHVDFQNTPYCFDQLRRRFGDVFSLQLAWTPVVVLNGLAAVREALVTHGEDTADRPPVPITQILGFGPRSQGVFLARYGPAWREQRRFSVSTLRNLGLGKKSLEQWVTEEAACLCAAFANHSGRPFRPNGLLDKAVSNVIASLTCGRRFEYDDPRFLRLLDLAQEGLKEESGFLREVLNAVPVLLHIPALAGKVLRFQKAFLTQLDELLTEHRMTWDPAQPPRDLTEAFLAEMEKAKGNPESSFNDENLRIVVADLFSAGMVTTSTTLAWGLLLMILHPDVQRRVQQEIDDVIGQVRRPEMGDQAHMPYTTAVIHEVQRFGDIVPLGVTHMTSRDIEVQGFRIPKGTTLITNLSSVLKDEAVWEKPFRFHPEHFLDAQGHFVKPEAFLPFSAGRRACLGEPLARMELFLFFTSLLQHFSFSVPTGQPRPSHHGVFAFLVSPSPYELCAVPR

[9] = Toxicity against human hepatocyte; format: cell-based; settings: hepatocytes
Cytochrome P450 1A2 = target: T2, Cytochrome P450 1A2 (Homo sapiens, UniProt P05177); test: Inhibition of CYP1A2; format: ADME
T2 sequence (P05177 whole entry): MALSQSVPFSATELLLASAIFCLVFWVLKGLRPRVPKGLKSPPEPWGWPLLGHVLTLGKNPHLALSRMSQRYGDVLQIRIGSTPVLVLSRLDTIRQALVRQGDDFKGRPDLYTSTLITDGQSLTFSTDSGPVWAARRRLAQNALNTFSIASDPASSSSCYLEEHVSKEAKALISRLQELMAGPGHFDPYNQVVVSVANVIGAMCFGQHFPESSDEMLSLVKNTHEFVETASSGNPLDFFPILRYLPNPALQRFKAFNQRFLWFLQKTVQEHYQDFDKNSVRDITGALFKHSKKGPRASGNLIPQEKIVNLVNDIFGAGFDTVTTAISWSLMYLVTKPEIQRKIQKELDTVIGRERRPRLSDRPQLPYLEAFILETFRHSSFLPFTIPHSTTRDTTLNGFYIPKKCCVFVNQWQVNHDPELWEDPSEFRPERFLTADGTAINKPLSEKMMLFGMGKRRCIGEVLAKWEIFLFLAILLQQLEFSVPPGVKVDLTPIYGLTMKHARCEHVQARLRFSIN

[10] = Half life in Sprague-Dawley rat at 10 mg/kg, po and 5 mg/kg, iv; format: ADME, organism-based; settings: in vivo; in short: as §3
[11] = Tmax in Sprague-Dawley rat at 10 mg/kg, po; format: ADME, organism-based; parameters: dose 10 mg/kg, route oral; settings: in vivo; in short: as §3
Glucocorticoid receptor = target: T3, Glucocorticoid receptor (Homo sapiens, UniProt P04150); test: Binding affinity to glucocorticoid receptor
T3 sequence (P04150 whole entry): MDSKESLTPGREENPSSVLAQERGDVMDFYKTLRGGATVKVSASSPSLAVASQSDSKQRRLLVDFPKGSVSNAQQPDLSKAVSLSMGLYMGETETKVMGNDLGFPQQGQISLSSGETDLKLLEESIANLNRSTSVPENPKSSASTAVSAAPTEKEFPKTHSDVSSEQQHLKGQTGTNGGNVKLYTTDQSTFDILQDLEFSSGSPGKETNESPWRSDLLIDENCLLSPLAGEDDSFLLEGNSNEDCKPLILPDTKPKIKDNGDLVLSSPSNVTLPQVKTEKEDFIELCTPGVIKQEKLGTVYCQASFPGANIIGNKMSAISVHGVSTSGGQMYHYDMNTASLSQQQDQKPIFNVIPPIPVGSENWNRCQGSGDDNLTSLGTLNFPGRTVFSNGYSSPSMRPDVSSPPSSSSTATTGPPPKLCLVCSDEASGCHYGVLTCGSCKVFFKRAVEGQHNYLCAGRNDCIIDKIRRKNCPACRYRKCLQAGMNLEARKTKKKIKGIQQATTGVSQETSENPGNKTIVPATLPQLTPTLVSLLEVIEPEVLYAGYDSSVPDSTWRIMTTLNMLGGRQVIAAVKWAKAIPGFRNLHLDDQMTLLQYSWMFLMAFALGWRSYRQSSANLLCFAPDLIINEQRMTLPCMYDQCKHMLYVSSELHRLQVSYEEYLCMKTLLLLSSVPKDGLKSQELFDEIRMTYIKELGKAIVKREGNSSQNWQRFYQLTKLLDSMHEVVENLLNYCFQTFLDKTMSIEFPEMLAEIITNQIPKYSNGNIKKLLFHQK

[12] = AUC(0-4h) in Sprague-Dawley rat at 10 mg/kg; format: ADME, organism-based; parameters: time < 5 hr, dose 10 mg/kg; settings: plasma
Cytochrome P450 3A4 = Cytochrome P450 3A4 (Homo sapiens, UniProt P08684); test: Inhibition of CYP3A4; format: ADME
Chain of Cytochrome P450 3A4 (P08684 whole entry): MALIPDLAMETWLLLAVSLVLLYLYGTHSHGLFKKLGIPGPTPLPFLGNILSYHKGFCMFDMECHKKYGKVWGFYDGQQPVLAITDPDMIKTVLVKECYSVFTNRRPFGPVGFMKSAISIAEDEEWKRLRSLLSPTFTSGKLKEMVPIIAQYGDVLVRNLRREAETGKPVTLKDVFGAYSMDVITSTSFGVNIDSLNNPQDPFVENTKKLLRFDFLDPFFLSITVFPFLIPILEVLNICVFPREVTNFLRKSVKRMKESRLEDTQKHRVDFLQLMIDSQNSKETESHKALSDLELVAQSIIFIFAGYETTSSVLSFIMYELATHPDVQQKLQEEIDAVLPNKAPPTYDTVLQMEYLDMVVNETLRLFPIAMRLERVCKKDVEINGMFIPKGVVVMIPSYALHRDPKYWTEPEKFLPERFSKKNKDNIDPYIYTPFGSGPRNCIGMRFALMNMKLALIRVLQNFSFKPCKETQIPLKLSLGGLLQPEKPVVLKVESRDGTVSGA

[13] = Binding affinity to progesterone receptor; parameters: species or system Homo sapiens
hERG = hERG (Homo sapiens, UniProt Q12809); test: Inhibition of hERG at 30 uM by patch clamp method; format: toxicity
Chain of hERG (Q12809 whole entry): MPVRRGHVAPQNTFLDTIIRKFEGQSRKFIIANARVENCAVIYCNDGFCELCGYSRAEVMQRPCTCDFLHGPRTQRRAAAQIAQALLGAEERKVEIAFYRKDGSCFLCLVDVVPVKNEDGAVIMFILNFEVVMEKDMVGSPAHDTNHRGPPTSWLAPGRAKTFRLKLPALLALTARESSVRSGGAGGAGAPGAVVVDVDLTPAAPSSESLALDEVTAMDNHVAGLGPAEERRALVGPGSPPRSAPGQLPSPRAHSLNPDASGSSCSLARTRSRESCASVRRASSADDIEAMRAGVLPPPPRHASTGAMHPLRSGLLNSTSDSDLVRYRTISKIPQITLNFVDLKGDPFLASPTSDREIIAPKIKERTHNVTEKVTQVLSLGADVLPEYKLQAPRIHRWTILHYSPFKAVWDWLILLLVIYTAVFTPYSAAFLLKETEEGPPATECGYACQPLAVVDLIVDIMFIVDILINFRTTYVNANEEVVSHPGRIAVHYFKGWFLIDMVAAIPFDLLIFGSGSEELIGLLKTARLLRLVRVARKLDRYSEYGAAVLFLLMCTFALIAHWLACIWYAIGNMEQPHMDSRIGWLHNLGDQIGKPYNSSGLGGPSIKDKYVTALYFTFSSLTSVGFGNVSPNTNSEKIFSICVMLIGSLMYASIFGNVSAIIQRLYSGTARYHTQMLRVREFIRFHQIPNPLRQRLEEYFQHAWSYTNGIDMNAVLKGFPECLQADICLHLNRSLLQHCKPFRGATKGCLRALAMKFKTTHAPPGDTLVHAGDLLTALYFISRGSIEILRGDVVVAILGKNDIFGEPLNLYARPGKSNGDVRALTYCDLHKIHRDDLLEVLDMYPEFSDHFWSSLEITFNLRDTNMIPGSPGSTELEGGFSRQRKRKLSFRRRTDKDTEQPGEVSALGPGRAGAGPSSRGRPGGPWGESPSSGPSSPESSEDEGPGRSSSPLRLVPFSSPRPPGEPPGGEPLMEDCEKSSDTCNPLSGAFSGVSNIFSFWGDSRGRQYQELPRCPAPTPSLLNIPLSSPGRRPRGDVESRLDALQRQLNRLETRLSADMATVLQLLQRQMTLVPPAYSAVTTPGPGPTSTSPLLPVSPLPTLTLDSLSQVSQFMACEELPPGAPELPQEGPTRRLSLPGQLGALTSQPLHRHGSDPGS

[14] = (§4) Cmax in Sprague-Dawley rat at 10 mg/kg, po; format: ADME, organism-based; parameters: dose 10 mg/kg, route oral; settings: in vivo
[15] = Aqueous solubility of the compound; format: physicochemical
[16] = as §4; format: ADME, organism-based; parameters: dose 10 mg/kg, route oral; settings: in vivo; remark: listed apart in the source
Aromatase = target: T4, Aromatase (Homo sapiens, UniProt P11511); test: Inhibition of aromatase
T4 sequence (P11511 whole entry): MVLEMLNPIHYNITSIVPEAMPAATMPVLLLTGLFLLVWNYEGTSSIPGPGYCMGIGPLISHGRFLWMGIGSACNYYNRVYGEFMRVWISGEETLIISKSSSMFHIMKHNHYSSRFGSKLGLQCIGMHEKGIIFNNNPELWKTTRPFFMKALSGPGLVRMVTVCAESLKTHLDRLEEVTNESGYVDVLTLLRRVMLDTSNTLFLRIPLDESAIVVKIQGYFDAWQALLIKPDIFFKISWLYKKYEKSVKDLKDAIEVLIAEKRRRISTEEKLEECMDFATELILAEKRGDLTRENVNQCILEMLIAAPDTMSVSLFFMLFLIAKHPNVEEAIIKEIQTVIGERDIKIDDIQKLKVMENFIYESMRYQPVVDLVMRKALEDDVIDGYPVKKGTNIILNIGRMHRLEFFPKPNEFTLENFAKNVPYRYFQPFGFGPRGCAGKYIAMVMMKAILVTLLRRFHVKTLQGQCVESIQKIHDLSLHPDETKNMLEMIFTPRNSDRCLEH

Cytochrome P450 2C9 = Cytochrome P450 2C9 (Homo sapiens, UniProt P11712); test: Inhibition of CYP2C9; format: ADME
Chain of Cytochrome P450 2C9 (P11712 whole entry): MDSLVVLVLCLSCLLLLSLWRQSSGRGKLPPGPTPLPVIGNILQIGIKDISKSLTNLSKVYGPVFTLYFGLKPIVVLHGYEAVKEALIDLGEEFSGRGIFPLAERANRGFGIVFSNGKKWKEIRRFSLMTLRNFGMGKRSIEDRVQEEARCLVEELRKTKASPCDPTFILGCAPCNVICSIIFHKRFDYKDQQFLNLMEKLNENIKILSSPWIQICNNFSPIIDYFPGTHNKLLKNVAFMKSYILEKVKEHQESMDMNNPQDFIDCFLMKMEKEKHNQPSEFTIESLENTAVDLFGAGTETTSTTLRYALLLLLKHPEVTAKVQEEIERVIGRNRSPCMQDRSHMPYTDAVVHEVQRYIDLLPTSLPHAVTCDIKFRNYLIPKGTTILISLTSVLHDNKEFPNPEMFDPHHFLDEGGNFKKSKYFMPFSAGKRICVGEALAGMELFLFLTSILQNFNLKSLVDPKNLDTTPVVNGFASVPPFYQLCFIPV

[17] = target: T5, Sex hormone-binding globulin (Homo sapiens, UniProt P04278); test: Binding affinity to SHBG
T5 sequence (P04278 whole entry): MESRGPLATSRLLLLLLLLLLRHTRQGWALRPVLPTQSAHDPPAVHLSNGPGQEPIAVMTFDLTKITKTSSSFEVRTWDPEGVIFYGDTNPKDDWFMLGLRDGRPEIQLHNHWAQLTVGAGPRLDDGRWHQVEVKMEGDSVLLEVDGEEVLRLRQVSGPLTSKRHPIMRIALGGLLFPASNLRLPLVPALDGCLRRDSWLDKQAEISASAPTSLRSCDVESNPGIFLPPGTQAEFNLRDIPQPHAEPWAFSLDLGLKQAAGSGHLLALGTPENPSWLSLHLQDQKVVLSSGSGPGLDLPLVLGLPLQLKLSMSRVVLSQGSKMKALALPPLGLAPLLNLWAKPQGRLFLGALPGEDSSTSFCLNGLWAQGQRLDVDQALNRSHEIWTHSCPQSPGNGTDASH

Cytochrome P450 2C19 = Cytochrome P450 2C19 (Homo sapiens, UniProt P33261); test: Inhibition of CYP2C19; format: ADME
Chain of Cytochrome P450 2C19 (P33261 whole entry): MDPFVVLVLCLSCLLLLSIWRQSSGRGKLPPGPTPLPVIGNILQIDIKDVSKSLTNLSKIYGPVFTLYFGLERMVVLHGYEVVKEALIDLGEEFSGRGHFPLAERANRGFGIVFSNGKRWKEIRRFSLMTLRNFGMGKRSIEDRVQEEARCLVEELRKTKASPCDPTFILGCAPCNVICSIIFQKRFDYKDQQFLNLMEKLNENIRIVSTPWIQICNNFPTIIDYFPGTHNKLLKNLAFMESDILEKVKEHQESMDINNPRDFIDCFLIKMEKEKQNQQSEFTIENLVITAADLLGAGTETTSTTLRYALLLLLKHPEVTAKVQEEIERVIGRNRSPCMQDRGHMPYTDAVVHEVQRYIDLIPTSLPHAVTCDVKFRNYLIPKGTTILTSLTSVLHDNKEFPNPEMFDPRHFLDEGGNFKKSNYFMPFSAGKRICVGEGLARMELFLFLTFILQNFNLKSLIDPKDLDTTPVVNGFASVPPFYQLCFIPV

SMILES: Cc1c(N2C(=O)N3CC[C@@H](O)[C@H]3[C@H]2C(C)C)ccc(C#N)c1Cl
- pKi (Androgen receptor [1]): 7.64
- pEC50 (Androgen receptor [2]): 6.97

SMILES: Cc1c(N2C[C@@H]3[C@H](O)CC[C@@H]3C2=O)ccc(C#N)c1Cl
- Activity (Rattus norvegicus [3]): 6%
- pEC50 (Androgen receptor [2]): 7.70
- Activity (Rattus norvegicus [4]): 45%

SMILES: CC[C@@H]1[C@@H]2[C@@H](O)CCN2C(=O)N1c1ccc(C#N)c(Cl)c1C
- pKi (Androgen receptor [1]): 8.80
- pEC50 (Androgen receptor [2]): 8.15

SMILES: CCC(=O)O[C@H]1CC[C@H]2[C@@H]3CCC4=CC(=O)CC[C@]4(C)[C@H]3CC[C@]12C [TESTOSTERONE PROPIONATE]
- Activity (Rattus norvegicus [5]): 68%
- Activity (Rattus norvegicus [6]): 70%

SMILES: CC[C@H]1[C@@H]2[C@@H](O)CCN2C(=O)N1c1ccc(C#N)c(Cl)c1C
- bioavailability [7]: 65%
- pKi (Estrogen receptor): < 5.00
- pKi (Androgen receptor [1]): 9.05
- Activity (Rattus norvegicus [3]): 24%
- clearance [8]: 3.48 L/h/kg
- pIC50 (Cytochrome P450 2D6): < 4.40
- pIC50 [9]: < 3.70
- pIC50 (Cytochrome P450 1A2): < 4.40
- half-life [10]: 5.5 h
- Tmax [11]: 0.8 h
- pKi (Glucocorticoid receptor): < 5.00
- AUC(0-t) at 5 h [12]: 6.08 µM·h
- pIC50 (Cytochrome P450 3A4): < 4.40
- pKi [13]: < 5.00
- inhibition at 30 µM (hERG): 6%
- Cmax [14]: 3.1 µM
- solubility [15]: 0.242 mg/mL (≈ 757 µM)
- Cmax [16]: 2.1 µM
- pIC50 (Aromatase): < 4.00
- pEC50 (Androgen receptor [2]): 8.74
- pIC50 (Cytochrome P450 2C9): < 4.40
- pKi [17]: < 4.00
- Activity (Rattus norvegicus [4]): 101%
- pIC50 (Cytochrome P450 2C19): 5.12

SMILES: Cc1c(N2C(=O)N3CC[C@@H](O)[C@H]3[C@@H]2C(F)(F)F)ccc(C#N)c1Cl
- pKi (Androgen receptor [1]): 9.00
- Activity (Rattus norvegicus [3]): 3%
- AUC(0-t) at 5 h [12]: 1.18 µM·h
- Cmax [14]: 0.819 µM
- pEC50 (Androgen receptor [2]): 8.54
- Activity (Rattus norvegicus [4]): 40%

SMILES: CC1=C(c2ccc(C#N)c(Cl)c2C)C(=O)N2CC[C@H](O)[C@@H]12
- pEC50 (Androgen receptor [2]): 8.70

SMILES: Cc1c(N2C(=O)N3CC[C@H](O)[C@H]3[C@@H]2C(F)(F)F)ccc(C#N)c1Cl
- pKi (Androgen receptor [1]): 9.05
- pEC50 (Androgen receptor [2]): 8.60
